Measurements taken from ChEMBL document CHEMBL1123352, “Anticonvulsant activity of 2- and 3-aminobenzanilides” (J Med Chem, 1986).
Active and inactive are the calls of the source. No cut-off for these calls is given here.

How the values were obtained:
[1] = system: Mus musculus; assay: Compound was tested for toxicity by rotarod assay method in mice 30 min after ip administration of 300 mg/kg; A=Active; assay type: organism-based; set-up: dose 300 mg/kg, route intraperitoneal; conditions: in vivo, 0.5 h
[2] = system: Mus musculus; assay: Anticonvulsant activity against subcutaneous pentylenetetrazole induced convulsions in mice 4 hr after ip administration of 600 mg/kg.; assay type: functional, organism-based; set-up: dose 600 mg/kg
Procedure, shortened: (§1)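 Male Carworth Farms No. 1 mice were dosed ip with compound in 30% PEG 400, at 30–600 mg/kg, and read at 30 min and 4 h. Pentylenetetrazole was given at 85 mg/kg as a 0.5% solution sc in the posterior midline. Protection meant no single episode of clonic spasms lasting at least 5 s over a 30-min observation.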

[3] = Compound for toxicity by rotarod assay method in mice after administration; assay type: organism-based; conditions: mouse, in vivo
Procedure, shortened: (§2)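 Neurologic deficit was tested in male Carworth Farms No. 1 mice 30 min and 4 h after ip dosing in 30% PEG 400, at 30–600 mg/kg. Each mouse was placed on a 1-in.-diameter knurled plastic rod turning at 6 rpm. Toxicity meant failing to stay on the rod for 1 min.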

[4] = system: Mus musculus; assay: Anticonvulsant activity against maximal electroshock (MES) induced seizures in mice 4 hours after ip administration of 300 mg/kg; A=Active; assay type: functional, organism-based; set-up: dose 300 mg/kg
Procedure, shortened: (§3)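 Male Carworth Farms No. 1 mice were dosed ip with compound in 30% polyethylene glycol 400, at 30, 100 and 300 mg/kg and sometimes 600 mg/kg, and tested 30 min and 4 h later. A drop of 0.9% saline went in the eye, then 60-cycle AC at 50 mA was given for 0.2 s via corneal electrodes. Protection meant abolition of hind limb tonic extension.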

[5] = system: Mus musculus; assay: Compound was tested for toxicity by rotarod assay method in mice 4 hours after ip administration of 600 mg/kg; A=Active; assay type: organism-based; set-up: dose 600 mg/kg, route intraperitoneal; conditions: in vivo
[6] = species on record: Mus musculus; assay: Anticonvulsant activity against maximal electroshock (MES)-induced seizures in mice; assay type: functional; procedure, shortened: as §3
[7] = system: Mus musculus; assay: Anticonvulsant activity against sc pentylenetetrazole-induced convulsions in mice 30 minutes after ip administration of 300 mg/kg; A=Active; assay type: functional, organism-based; set-up: dose 300 mg/kg; procedure, shortened: as §1
[8] = system: Mus musculus; assay: Anticonvulsant activity against maximal electroshock (MES) induced seizures in mice 30 minutes after ip administration of 100 mg/kg; A=Active; assay type: functional, organism-based; set-up: dose 100 mg/kg; procedure, shortened: as §3
[9] = system: Mus musculus; assay: Anticonvulsant activity against maximal electroshock (MES) induced seizures in mice 30 minutes after ip administration of 300 mg/kg; A=Active; assay type: functional, organism-based; set-up: dose 300 mg/kg; procedure, shortened: as §3
[10] = system: Mus musculus; assay: Compound was tested for toxicity by rotarod assay method in mice 30 min after ip administration of 600 mg/kg; no activity; assay type: organism-based; set-up: dose 600 mg/kg, route intraperitoneal; conditions: in vivo, 0.5 h
[11] = system: Mus musculus; assay: Anticonvulsant activity against subcutaneous pentylenetetrazole induced convulsions in mice 30 min after ip administration of 600 mg/kg.; assay type: functional, organism-based; set-up: dose 600 mg/kg; procedure, shortened: as §1
[12] = system: Mus musculus; assay: Anticonvulsant activity against sc pentylenetetrazole induced convulsions in mice 4 hr after ip administration of 600 mg/kg; A=Active; assay type: functional, organism-based; set-up: dose 600 mg/kg; procedure, shortened: as §1
[13] = system: Mus musculus; assay: Anticonvulsant activity against maximal electroshock (MES) induced seizures in mice 4 hours after ip administration of 600 mg/kg; A=Active; assay type: functional, organism-based; set-up: dose 600 mg/kg; procedure, shortened: as §3
[14] = system: Mus musculus; assay: Compound was tested for toxicity by rotarod assay method in mice 4 hours after ip administration of 600 mg/kg; NA=No activity; assay type: organism-based; set-up: dose 600 mg/kg, route intraperitoneal; conditions: in vivo
[15] = system: Mus musculus; assay: Anticonvulsant activity against sc pentylenetetrazole-induced convulsions in mice 30 minutes after ip administration of 300 mg/kg; Active; assay type: functional, organism-based; set-up: dose 300 mg/kg; procedure, shortened: as §1
[16] = system: Mus musculus; assay: Compound was tested for toxicity by rotarod assay method in mice 30 min after ip administration of 300 mg/kg; Active; assay type: organism-based; set-up: dose 300 mg/kg, route intraperitoneal; conditions: in vivo, 0.5 h
[17] = system: Mus musculus; assay: Anticonvulsant activity against sc pentylenetetrazole induced convulsions in mice 30 minutes after ip administration of 600 mg/kg; A=Active; assay type: functional, organism-based; set-up: dose 600 mg/kg; procedure, shortened: as §1
[18] = system: Mus musculus; assay: Anticonvulsant activity against subcutaneous pentylenetetrazole induced convulsions in mice after intraperitoneal administration after 4 hr at 600 mg/kg; NA=No activity; assay type: functional, organism-based; set-up: dose 600 mg/kg; procedure, shortened: as §1
[19] = system: Mus musculus; assay: Compound was tested for toxicity by rotarod assay method in mice after intraperitoneal administration after 30 minutes; assay type: functional, organism-based; procedure, shortened: as §2
[20] = system: Mus musculus; assay: Compound was tested for toxicity by rotarod assay method in mice after intraperitoneal administration after 4 hours; assay type: functional, organism-based; procedure, shortened: as §2
[21] = system: Mus musculus; assay: Anticonvulsant activity against maximal electroshock (MES) induced seizures in mice 30 minutes after ip administration of 600 mg/kg; A=Active; assay type: functional, organism-based; set-up: dose 600 mg/kg; procedure, shortened: as §3
[22] = system: Mus musculus; assay: Anticonvulsant activity against maximal electroshock (MES) induced seizures in mice 4 hours after ip administration of 600 mg/kg.; assay type: functional, organism-based; set-up: dose 600 mg/kg; procedure, shortened: as §3
[23] = system: Mus musculus; assay: Compound was tested for toxicity by rotarod assay method in mice 30 min after ip administration of 600 mg/kg; A=Active; assay type: organism-based; set-up: dose 600 mg/kg, route intraperitoneal; conditions: in vivo, 0.5 h
[24] = system: Mus musculus; assay: Anticonvulsant activity against subcutaneous pentylenetetrazole induced convulsions in mice 4 hours after ip administration of 600 mg/kg; NA=No activity; assay type: functional, organism-based; set-up: dose 600 mg/kg; procedure, shortened: as §1
[25] = system: Mus musculus; assay: Anticonvulsant activity against maximal electroshock (MES) induced seizures in mice 30 minutes after ip administration of 600 mg/kg; NA=No activity; assay type: functional, organism-based; set-up: dose 600 mg/kg; procedure, shortened: as §3
[26] = system: Mus musculus; assay: Compound was tested for toxicity by rotarod assay method in mice 30 min after ip administration at 600 mg/kg; no activity; assay type: organism-based; set-up: dose 600 mg/kg, route intraperitoneal; conditions: in vivo, 0.5 h
[27] = system: Mus musculus; assay: Compound was tested for toxicity by rotarod assay method in mice 4 hours after ip administration at 600 mg/kg; no activity; assay type: organism-based; set-up: dose 600 mg/kg, route intraperitoneal; conditions: in vivo
[28] = system: Mus musculus; assay: Anticonvulsant activity against subcutaneous pentylenetetrazole induced convulsions in mice 4 hours after ip administration of 600 mg/kg; No=No activity; assay type: functional, organism-based; set-up: dose 600 mg/kg; procedure, shortened: as §1
[29] = system: Mus musculus; assay: Compound for anticonvulsant activity against maximal electroshock (MES)-induced seizures in mice after administration; assay type: functional; procedure, shortened: as §3
[30] = system: Mus musculus; assay: Compound was tested for toxicity by rotarod assay method in mice after intraperitoneal administration after 4 hours at 600 mg/kg; no activity; assay type: organism-based; set-up: dose 600 mg/kg, route intraperitoneal; conditions: in vivo, ip

SMILES | Anticonvulsant activity [2] | Anticonvulsant activity [11] | Anticonvulsant activity [22] | Anticonvulsant activity [25] | Toxicity [26] | Toxicity [27] | Anticonvulsant activity [28] | also measured
Cc1ccccc1NC(=O)c1cccc(N)c1 | inactive | – | – | – | – | – | – | Toxicity [1]: Active; TD50 [3]: 109 mg/kg; Anticonvulsant activity [4]: Active; Toxicity [5]: Active; ED50 [6]: 44.7 mg/kg; Anticonvulsant activity [7]: Active; Anticonvulsant activity [8]: Active
Cc1ccc(NC(=O)c2cccc(N)c2)cc1 | inactive | inactive | – | – | – | – | – | Anticonvulsant activity [4]: Active; Anticonvulsant activity [9]: Active; Toxicity [10]: Not Active; Toxicity [5]: Active
Nc1cccc(C(=O)Nc2ccccc2)c1 | – | – | – | – | – | – | – | Toxicity [1]: Active; Anticonvulsant activity [4]: Active; Toxicity [5]: Active; Anticonvulsant activity [7]: Active; Anticonvulsant activity [8]: Active; Anticonvulsant activity [12]: Active
Cc1cccc(C)c1NC(=O)c1ccccc1N | inactive | – | – | – | – | – | – | Anticonvulsant activity [13]: Active; Anticonvulsant activity [9]: Active; Toxicity [14]: Not Active; Anticonvulsant activity [15]: Active; Toxicity [16]: Active
Cc1ccccc1NC(=O)c1ccccc1N | – | – | – | – | – | – | – | Anticonvulsant activity [17]: Active; Anticonvulsant activity [13]: Active; Anticonvulsant activity [18]: inactive; Anticonvulsant activity [9]: Active; Toxicity [14]: Not Active; Toxicity [16]: Active
Cc1cccc(NC(=O)c2cccc(N)c2)c1C | inactive | inactive | inactive | – | – | – | – | Toxicity [19]: inactive; Toxicity [20]: inactive; Anticonvulsant activity [21]: Active
Cc1cc(C)cc(NC(=O)c2cccc(N)c2)c1 | inactive | – | – | – | – | – | – | Anticonvulsant activity [4]: Active; Toxicity [23]: Active; Anticonvulsant activity [9]: Active; Anticonvulsant activity [7]: Active
Nc1ccccc1C(=O)Nc1ccccc1 | – | inactive | inactive | – | – | – | – | Toxicity [23]: Active; Anticonvulsant activity [24]: inactive; Anticonvulsant activity [9]: Active; Toxicity [14]: Not Active
Cc1cc(C)cc(NC(=O)c2ccccc2N)c1 | – | inactive | inactive | inactive | Not Active | Not Active | inactive | –
Cc1ccc(NC(=O)c2cccc(N)c2)c(C)c1 | – | inactive | inactive | inactive | Not Active | Not Active | inactive | –
CCc1cccc(C(C)C)c1NC(=O)c1ccccc1N | – | inactive | inactive | inactive | Not Active | Not Active | inactive | –
Cc1cccc(NC(=O)c2ccccc2N)c1 | – | inactive | inactive | inactive | Not Active | Not Active | inactive | –
Cc1cccc(C(C)C)c1NC(=O)c1ccccc1N | inactive | inactive | inactive | – | – | – | – | Anticonvulsant activity [21]: Active; Toxicity [10]: Not Active; Toxicity [14]: Not Active
Cc1ccc(C)c(NC(=O)c2cccc(N)c2)c1 | – | inactive | inactive | inactive | Not Active | Not Active | inactive | –
Cc1ccc(NC(=O)c2ccccc2N)c(C)c1 | inactive | – | – | – | – | – | – | Anticonvulsant activity [17]: Active; Toxicity [23]: Active; Anticonvulsant activity [13]: Active; Anticonvulsant activity [21]: Active; Toxicity [14]: Not Active
Cc1ccc(C)c(NC(=O)c2ccccc2N)c1 | – | inactive | inactive | inactive | Not Active | Not Active | inactive | –
CC(C)c1ccccc1NC(=O)c1ccccc1N | – | inactive | inactive | inactive | Not Active | Not Active | inactive | –
Cc1ccc(NC(=O)c2ccccc2N)cc1 | – | inactive | inactive | inactive | Not Active | Not Active | inactive | –
Cc1cccc(C)c1NC(=O)c1ccc(N)cc1 [AMELTOLIDE] | – | – | – | – | – | – | – | ED50 [29]: 2.6 mg/kg
Cc1ccc(NC(=O)c2ccccc2N)cc1C | – | inactive | inactive | inactive | Not Active | Not Active | inactive | –
CCc1cccc(C(C)C)c1NC(=O)c1cccc(N)c1 | inactive | inactive | – | – | – | – | – | Anticonvulsant activity [13]: Active; Anticonvulsant activity [9]: Active; Toxicity [10]: Not Active; Toxicity [30]: Not Active
